Test results taken from ChEMBL document CHEMBL3351360, “Design and Synthesis of Orally Bioavailable Benzimidazole Reverse Amides as Pan RAF Kinase Inhibitors” (ACS Med Chem Lett, 2014).
In brackets after ≈: the same amount, converted by molar mass. Activity calls are given as the source filed them. The calls are words filed in the database; no cut-off is given here.

Assays:
[1] = target: Serine/threonine-protein kinase B-raf (Homo sapiens, UniProt P15056); assay: Inhibition of BRAF (unknown origin)-mediated ERK phosphorylation by cell-based assay
[2] = target: Serine/threonine-protein kinase B-raf (Homo sapiens, UniProt P15056, V600E); assay: Inhibition of BRAF V600E mutant (unknown origin)
Cytochrome P450 3A4 = Cytochrome P450 3A4 (Homo sapiens, UniProt P08684); assay: Inhibition of CYP3A4 (unknown origin); format: ADME
[3] = Stability in mouse plasma assessed as compound remaining at 1 uM at 37 degC after 45 mins; format: ADME, cell-free; details: read-out: Stability
[4] = Solubility of the compound at pH 7; format: physicochemical; details: buffer
[5] = Oral bioavailability in rat at 10 mg/kg as single dose; format: ADME, organism-based; details: in vivo
How it was run: (§1)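 Rats received a single oral dose of 10 mg/kg. Clearance, volume of distribution, half-life and oral bioavailability were derived from the plasma PK profile.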

[6] = Half life in rat at 10 mg/kg, po as single dose; format: ADME, organism-based; set-up: dose 10 mg/kg, route oral; details: in vivo; how it was run: as §1
Rattus norvegicus = assay: Volume of distribution in rat at 10 mg/kg, po as single dose; format: ADME, organism-based; set-up: dose 10 mg/kg, route oral; details: in vivo; how it was run: as §1
[7] = Clearance in rat at 10 mg/kg, po as single dose; format: ADME, organism-based; set-up: dose 10 mg/kg, route oral; details: in vivo; how it was run: as §1
Mus musculus [8] = assay: Toxicity in human HT-29 cells harboring B-RAF V600E mutant xenografted nude mouse assessed as body weight loss at 30 mg/kg/day […] relative to control; format: organism-based; details: in vivo
How it was run: (§2)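 Nude mice received subcutaneous HT29 (BRAF V600E) colorectal cells at 3×10^6 cells/mouse, and tumors were established over 10 days. Mice were then randomized into 4 groups and dosed orally once daily with vehicle (5 mM citrate) or compound at 10, 30 or 100 mg/kg for 17 days. Tumor growth is given as ΔT/ΔC, and body weight was monitored.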

[9] = target: Macrophage colony-stimulating factor 1 receptor (Homo sapiens, UniProt P07333); assay: Inhibition of CSF1R kinase (unknown origin)
Mus musculus [10] = assay: Toxicity in human HT-29 cells harboring B-RAF V600E mutant xenografted nude mouse assessed as body weight loss at 10 mg/kg/day for […] relative to control; format: organism-based; details: in vivo; how it was run: as §2
HT-29 [11] = assay: Antitumor activity against human HT-29 cells harboring B-RAF V600E mutant xenografted in nude mouse assessed as tumor growth inhibition at 10 mg/kg/day for […] relative to control; format: functional; how it was run: as §2
HT-29 [12] = assay: Inhibition of ERK phosphorylation in human HT-29 cells harboring B-RAF V600E mutant xenografted in nude mouse at 30 to 100 mg/kg/day for 16 days measured 4 to 24 hrs post final dose by Western blot analysis relative to control; format: functional, organism-based; details: TDE = time-dependent effect
How it was run: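 HT29 (BRAF V600E) subcutaneous xenografts in nude mice were dosed orally once daily in 5 mM citrate vehicle at 30 or 100 mg/kg. Tumors were harvested 4 and 24 h after the final dose. Lysates were analysed by Western blot for pERK and total ERK.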

[13] = target: Mast/stem cell growth factor receptor Kit (Homo sapiens, UniProt P10721); assay: Inhibition of c-Kit (unknown origin)
Mus musculus [14] = assay: Toxicity in human HT-29 cells harboring B-RAF V600E mutant xenografted nude mouse assessed as body weight loss at 100 mg/kg/day […] relative to control; format: organism-based; details: in vivo; how it was run: as §2
HT-29 [15] = assay: Antitumor activity against human HT-29 cells harboring B-RAF V600E mutant xenografted in nude mouse assessed as tumor growth inhibition at 30 mg/kg/day […] relative to control; format: functional; how it was run: as §2
[16] = target: Voltage-gated inwardly rectifying potassium channel KCNH2 (Homo sapiens, UniProt Q12809); assay: Inhibition of human ERG
HT-29 [17] = assay: Antitumor activity against human HT-29 cells harboring B-RAF V600E mutant xenografted in nude mouse assessed as tumor growth inhibition at 100 mg/kg/day […] relative to control; format: functional; how it was run: as §2
[18] = target: Vascular endothelial growth factor receptor (Homo sapiens, UniProt P17948+P35916+P35968); assay: Inhibition of VEGFR (unknown origin); format: protein assay
[19] = target: Proto-oncogene tyrosine-protein kinase Src (Homo sapiens) (UniProt P12931); assay: Inhibition of SRC (unknown origin)
[20] = target: Tyrosine-protein kinase Lck (Homo sapiens, UniProt P06239); assay: Inhibition of LCK (unknown origin)
[21] = target: Platelet-derived growth factor receptor (Homo sapiens, UniProt P09619+P16234); assay: Inhibition of PDGFR (unknown origin); format: protein-complex assay

Chain of Cytochrome P450 3A4 (P08684 whole entry): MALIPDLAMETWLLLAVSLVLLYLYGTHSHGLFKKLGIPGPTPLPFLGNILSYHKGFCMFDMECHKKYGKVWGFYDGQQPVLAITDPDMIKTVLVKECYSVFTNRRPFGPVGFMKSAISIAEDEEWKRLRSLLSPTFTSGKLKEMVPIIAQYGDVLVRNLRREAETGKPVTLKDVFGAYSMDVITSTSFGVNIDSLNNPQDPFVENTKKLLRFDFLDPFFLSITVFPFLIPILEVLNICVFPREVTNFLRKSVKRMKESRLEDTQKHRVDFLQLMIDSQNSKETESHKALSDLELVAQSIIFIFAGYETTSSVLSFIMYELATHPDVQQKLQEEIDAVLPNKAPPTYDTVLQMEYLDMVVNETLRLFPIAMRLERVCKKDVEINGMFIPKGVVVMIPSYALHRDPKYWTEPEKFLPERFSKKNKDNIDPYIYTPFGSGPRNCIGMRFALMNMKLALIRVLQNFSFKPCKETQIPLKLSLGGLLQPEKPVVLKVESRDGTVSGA
Chain of Serine/threonine-protein kinase B-raf (Homo sapiens, UniProt P15056, V600E) (P15056 2-766 V600E limits assumed): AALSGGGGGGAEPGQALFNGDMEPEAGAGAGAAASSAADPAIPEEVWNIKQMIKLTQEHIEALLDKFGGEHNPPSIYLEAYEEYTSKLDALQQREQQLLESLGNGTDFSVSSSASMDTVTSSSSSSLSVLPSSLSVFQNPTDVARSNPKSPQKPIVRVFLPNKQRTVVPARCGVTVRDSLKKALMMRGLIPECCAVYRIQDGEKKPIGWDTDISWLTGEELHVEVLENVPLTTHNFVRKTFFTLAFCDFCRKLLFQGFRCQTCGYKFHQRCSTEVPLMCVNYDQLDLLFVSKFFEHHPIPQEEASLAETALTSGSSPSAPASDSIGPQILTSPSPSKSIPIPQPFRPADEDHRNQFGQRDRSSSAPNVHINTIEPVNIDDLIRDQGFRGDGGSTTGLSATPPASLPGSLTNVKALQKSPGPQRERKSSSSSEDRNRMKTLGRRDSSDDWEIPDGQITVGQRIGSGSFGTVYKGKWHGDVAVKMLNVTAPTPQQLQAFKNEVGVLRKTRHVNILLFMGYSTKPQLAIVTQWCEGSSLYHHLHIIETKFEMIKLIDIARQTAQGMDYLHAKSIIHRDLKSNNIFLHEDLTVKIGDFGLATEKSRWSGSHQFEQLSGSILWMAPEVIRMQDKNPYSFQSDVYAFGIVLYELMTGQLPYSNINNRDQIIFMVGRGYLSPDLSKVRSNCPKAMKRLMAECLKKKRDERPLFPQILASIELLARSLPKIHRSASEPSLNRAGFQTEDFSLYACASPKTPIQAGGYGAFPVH
Chain of Serine/threonine-protein kinase B-raf (Homo sapiens, UniProt P15056) (P15056 whole entry): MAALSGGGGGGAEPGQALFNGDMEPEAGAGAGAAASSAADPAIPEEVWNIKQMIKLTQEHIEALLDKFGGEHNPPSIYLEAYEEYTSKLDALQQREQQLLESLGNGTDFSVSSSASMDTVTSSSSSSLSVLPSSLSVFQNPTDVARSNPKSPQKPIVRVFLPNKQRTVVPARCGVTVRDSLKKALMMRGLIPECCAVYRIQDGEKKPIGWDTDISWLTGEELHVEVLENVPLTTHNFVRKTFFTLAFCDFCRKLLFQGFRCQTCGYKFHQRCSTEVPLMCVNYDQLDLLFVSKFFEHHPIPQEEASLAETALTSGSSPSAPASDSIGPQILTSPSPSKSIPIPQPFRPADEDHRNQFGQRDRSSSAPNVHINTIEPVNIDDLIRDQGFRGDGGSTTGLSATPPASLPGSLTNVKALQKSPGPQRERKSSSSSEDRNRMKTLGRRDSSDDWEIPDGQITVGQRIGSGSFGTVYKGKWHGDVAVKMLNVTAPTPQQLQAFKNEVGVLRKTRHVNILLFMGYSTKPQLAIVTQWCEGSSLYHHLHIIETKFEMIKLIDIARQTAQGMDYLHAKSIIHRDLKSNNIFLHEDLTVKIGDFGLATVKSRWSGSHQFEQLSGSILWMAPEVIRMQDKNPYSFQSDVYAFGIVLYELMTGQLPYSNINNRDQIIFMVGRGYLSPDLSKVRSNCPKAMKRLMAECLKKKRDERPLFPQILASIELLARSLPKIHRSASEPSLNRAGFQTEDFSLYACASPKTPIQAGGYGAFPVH
Chain of Proto-oncogene tyrosine-protein kinase Src (Homo sapiens) (P12931 2-536 limits assumed): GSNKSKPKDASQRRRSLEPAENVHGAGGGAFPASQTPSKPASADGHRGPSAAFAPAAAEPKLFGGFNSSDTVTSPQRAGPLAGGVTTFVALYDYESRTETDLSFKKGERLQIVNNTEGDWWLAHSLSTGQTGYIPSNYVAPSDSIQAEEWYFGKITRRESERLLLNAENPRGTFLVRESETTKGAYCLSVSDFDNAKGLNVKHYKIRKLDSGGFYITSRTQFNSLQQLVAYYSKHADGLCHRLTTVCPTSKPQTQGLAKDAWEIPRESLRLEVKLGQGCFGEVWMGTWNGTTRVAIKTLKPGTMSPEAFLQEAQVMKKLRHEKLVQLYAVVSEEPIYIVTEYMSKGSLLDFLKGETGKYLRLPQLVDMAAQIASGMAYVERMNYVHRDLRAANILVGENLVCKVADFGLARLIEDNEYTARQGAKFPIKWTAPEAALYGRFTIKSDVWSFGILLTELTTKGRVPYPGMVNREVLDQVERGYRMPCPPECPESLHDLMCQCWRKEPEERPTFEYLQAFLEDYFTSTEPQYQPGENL
Chain of Voltage-gated inwardly rectifying potassium channel KCNH2 (Q12809 whole entry): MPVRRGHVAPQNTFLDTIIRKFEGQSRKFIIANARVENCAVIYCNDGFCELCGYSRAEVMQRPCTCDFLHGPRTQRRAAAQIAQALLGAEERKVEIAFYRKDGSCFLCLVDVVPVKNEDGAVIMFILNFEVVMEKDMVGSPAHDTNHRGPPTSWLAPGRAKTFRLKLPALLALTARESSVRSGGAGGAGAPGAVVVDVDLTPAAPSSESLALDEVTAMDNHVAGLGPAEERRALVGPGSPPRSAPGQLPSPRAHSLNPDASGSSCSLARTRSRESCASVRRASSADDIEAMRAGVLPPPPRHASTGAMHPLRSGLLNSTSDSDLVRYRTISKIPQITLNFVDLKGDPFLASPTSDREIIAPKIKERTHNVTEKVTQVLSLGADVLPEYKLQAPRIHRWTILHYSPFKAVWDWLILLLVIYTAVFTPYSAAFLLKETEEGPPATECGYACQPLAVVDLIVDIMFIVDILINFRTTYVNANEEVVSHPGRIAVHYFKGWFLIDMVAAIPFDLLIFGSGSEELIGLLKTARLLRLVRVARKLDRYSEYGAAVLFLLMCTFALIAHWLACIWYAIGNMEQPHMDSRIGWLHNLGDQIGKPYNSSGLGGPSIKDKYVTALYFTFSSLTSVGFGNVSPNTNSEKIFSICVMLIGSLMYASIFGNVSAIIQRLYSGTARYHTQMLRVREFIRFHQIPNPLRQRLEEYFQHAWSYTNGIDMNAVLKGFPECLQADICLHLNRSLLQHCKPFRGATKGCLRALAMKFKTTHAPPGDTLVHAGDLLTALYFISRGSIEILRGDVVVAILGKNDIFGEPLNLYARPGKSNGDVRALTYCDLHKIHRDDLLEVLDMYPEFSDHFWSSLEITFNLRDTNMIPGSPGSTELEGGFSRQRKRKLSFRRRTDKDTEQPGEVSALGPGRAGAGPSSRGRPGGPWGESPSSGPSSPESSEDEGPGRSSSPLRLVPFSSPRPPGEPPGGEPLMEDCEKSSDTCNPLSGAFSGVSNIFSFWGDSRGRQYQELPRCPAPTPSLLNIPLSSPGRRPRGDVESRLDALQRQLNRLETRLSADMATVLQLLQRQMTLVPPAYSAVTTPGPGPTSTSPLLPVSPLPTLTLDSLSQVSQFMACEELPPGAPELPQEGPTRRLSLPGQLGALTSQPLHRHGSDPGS
Chain of Macrophage colony-stimulating factor 1 receptor (P07333 whole entry): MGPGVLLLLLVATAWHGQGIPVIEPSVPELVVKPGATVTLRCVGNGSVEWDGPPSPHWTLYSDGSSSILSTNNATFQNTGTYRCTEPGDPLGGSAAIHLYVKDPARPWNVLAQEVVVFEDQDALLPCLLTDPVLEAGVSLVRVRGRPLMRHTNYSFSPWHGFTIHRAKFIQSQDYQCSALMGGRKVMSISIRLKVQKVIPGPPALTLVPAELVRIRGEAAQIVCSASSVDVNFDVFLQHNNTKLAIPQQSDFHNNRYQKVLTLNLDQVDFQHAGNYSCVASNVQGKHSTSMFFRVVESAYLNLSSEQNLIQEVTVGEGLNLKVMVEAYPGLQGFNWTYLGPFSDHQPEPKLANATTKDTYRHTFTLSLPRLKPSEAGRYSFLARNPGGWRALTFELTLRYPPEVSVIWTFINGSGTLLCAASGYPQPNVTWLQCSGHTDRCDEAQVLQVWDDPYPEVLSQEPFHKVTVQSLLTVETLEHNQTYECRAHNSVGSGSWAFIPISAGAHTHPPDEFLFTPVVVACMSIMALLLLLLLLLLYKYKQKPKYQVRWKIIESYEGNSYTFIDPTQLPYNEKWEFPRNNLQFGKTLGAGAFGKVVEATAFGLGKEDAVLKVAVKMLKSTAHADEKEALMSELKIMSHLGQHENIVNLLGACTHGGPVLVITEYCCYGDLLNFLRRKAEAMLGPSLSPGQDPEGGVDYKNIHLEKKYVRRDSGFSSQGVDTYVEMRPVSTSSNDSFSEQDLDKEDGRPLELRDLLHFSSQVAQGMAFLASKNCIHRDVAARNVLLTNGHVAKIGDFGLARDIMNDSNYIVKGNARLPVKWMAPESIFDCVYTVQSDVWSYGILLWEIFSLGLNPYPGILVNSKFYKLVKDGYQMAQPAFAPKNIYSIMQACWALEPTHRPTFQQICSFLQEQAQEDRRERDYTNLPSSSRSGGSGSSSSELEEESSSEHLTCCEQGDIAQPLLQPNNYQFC

Compound | EC50 [1] | IC50 [2] | also measured
CC(=O)Nc1cc(Oc2ccc3c(c2)nc(Nc2cc(C(F)(F)F)ccc2F)n3C)ccn1 | 90 nM | 1 nM | –
CC(C)N1CCN(CC(=O)Nc2cc(Oc3ccc4c(c3)nc(Nc3cc(C(F)(F)F)ccc3F)n4C)ccn2)CC1 | 100 nM | 6 nM | INH (Cytochrome P450 3A4): 14 µM
CC(=O)Nc1cc(Oc2ccc3c(c2)nc(Nc2cccc(C(C)(C)C)c2)n3C)ccn1 | 40 nM | 3 nM | –
CC(=O)Nc1cc(Oc2ccc3c(c2)nc(Nc2ccc(C(C)C)cc2)n3C)ccn1 | 90 nM | 4 nM | –
CC(=O)Nc1cc(Oc2ccc3c(c2)nc(Nc2ccc(C(F)(F)F)cc2)n3C)ccn1 | 50 nM | 4 nM | remaining at 0.75 h, 1 µM [3]: 100%
CC(C)N1CCC(C(=O)Nc2cc(Oc3ccc4c(c3)nc(Nc3cccc(C(C)(C)C)c3)n4C)ccn2)CC1 | 100 nM | 20 nM | INH (Cytochrome P450 3A4): 3 µM; solubility [4]: 581 µg/mL (≈ 1070 µM); bioavailability [5]: 15%; half-life [6]: 4.18 h; Vd (Rattus norvegicus): 17.784 L/kg; CL/F [7]: 90 mL/min/kg
CC(=O)Nc1cc(Oc2ccc3c(c2)nc(Nc2cccc(OC(F)(F)F)c2)n3C)ccn1 | 100 nM | 0.4 nM | –
CC(=O)Nc1cc(Oc2ccc3c(c2)nc(Nc2cccc(C(F)(F)F)c2)n3C)ccn1 | 400 nM | 3 nM | –
CCc1ccc(Nc2nc3cc(Oc4ccnc(NC(C)=O)c4)ccc3n2C)cc1 | 80 nM | 1 nM | –
Cn1c(Nc2cccc(C(C)(C)C)c2)nc2cc(Oc3ccnc(NC(=O)C4CCNCC4)c3)ccc21 | 100 nM | 7 nM | –
CN1CCC(C(=O)Nc2cc(Oc3ccc4c(c3)nc(Nc3cccc(C(C)(C)C)c3)n4C)ccn2)CC1 | 100 nM | 10 nM | –
CCc1cccc(Nc2nc3cc(Oc4ccnc(NC(C)=O)c4)ccc3n2C)c1 | 100 nM | < 0.4 nM | –
CC(=O)Nc1cc(Oc2ccc3c(c2)nc(Nc2ccc(OC(F)(F)F)cc2)n3C)ccn1 | 100 nM | 1 nM | –
CCN1CCN(CC(=O)Nc2cc(Oc3ccc4c(c3)nc(Nc3cc(C(F)(F)F)ccc3F)n4C)ccn2)CC1 | 100 nM | 6 nM | Activity (Mus musculus [8]): Non-toxic; INH (Cytochrome P450 3A4): > 25 µM; IC50 [9]: < 10 nM; bioavailability [5]: 40%; Activity (Mus musculus [10]): Non-toxic; T/C (HT-29 [11]): 52%; inhibition (HT-29 [12]): tde; half-life [6]: 5.67 h; IC50 [13]: < 10 nM; Vd (Rattus norvegicus): 12.737 L/kg; Activity (Mus musculus [14]): 13%; CL/F [7]: 32 mL/min/kg; T/C (HT-29 [15]): 72%; INH [16]: 2.3 µM; T/C (HT-29 [17]): 75%; IC50 [18]: < 10 nM; inhibition [19]: inactive; remaining at 0.75 h, 1 µM [3]: 1%; IC50 [20]: 240 nM; IC50 [21]: < 10 nM
CC(=O)Nc1cc(Oc2ccc3c(c2)nc(Nc2cccc(C(C)C)c2)n3C)ccn1 | 50 nM | < 0.4 nM | –
CC(=O)Nc1cc(Oc2ccc3c(c2)nc(Nc2ccc(C(C)(C)C)cc2)n3C)ccn1 | 50 nM | 9 nM | –
CC(C)N1CCC(C(=O)Nc2cc(Oc3ccc4c(c3)nc(Nc3cc(C(F)(F)F)ccc3F)n4C)ccn2)CC1 | 100 nM | 2 nM | bioavailability [5]: 54%; CL/F [7]: 49 mL/min/kg
